Results as given in PMC8268672 (Bioorganic Chemistry, 2021).
pEC50: −log10 of the molar value. In brackets after ≈: the same amount, converted by molar mass. Like-named read-outs stand apart in the source and are kept apart here.

Assays:
[1] = tested on: Staphylococcus aureus (ATCC 29213); assay: MIC, broth microdilution; assay type: cell-based; conditions: ATCC29213, read-out: Minimum inhibitory concentration (MIC), SA
In short: (§1)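 Antibacterial MICs by CLSI broth microdilution in Mueller-Hinton broth. Test compounds and standard drugs are serially diluted two-fold from 512 to 0.25. The bacterial broth culture is grown 2-6 h to a 0.5 McFarland turbidity, then adjusted with sterile solution to the final inoculum.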

[2] = tested on: Candida albicans (NCIM 2087); assay: Agar disk diffusion, inhibition zone; assay type: cell-based; conditions: 100 µg/8 mm disc, triplicate, mean ± SD
[3] = tested on: Klebsiella aerogenes (NCIM-2098); assay: Agar disk diffusion, inhibition zone; assay type: cell-based; conditions: 100 µg/8 mm disc, triplicate, mean ± SD
[4] = tested on: Klebsiella aerogenes (NCIM-2098); assay: MIC, broth microdilution; assay type: cell-based; conditions: NCIM2098, read-out: Minimum inhibitory concentration (MIC), KA
In short: as §1

[5] = tested on: Madin Darby canine kidney (MDCK) cells; conditions: dog
[6] = tested on: Staphylococcus aureus (ATCC 29213); assay: Agar disk diffusion, inhibition zone; assay type: cell-based; conditions: 100 µg/8 mm disc, triplicate, mean ± SD
In short: (§2)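 Agar disk diffusion on Mueller-Hinton agar plates seeded with a standard bacterial suspension. Test compound stock in DMSO, diluted with distilled water; 8 mm sterile filter-paper discs soaked in the solution. Ampicillin was the reference. Plates incubated at 35 °C for 24 h, in triplicate. Read-out is the average inhibition-zone diameter (mm) around each disc.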

Adeno virus-2 = assay: CPE reduction assay in HEL cells; assay type: cell-based; conditions: read-out: Antiviral EC50, Adeno virus-2
[7] = tested on: Aspergillus fumigatus (NCIM 2081); assay: Agar disk diffusion, inhibition zone; assay type: cell-based; conditions: 100 µg/8 mm disc, triplicate, mean ± SD
[8] = tested on: Pseudomonas aeruginosa (MCCB 0035); assay: Agar disk diffusion, inhibition zone; assay type: cell-based; conditions: 100 µg/8 mm disc, triplicate, mean ± SD
Vero cells = conditions: Vero cell cultures; microscopically detectable alteration of normal cell morphology
[9] = tested on: Aspergillus niger (NCIM 2191); assay: MIC, broth microdilution; assay type: cell-based; conditions: NCIM2191, read-out: Minimum inhibitory concentration (MIC), AN
In short: (§3)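 Antifungal MICs by CLSI broth microdilution in Sabouraud liquid medium. Test compounds and standard drugs are serially diluted two-fold from 512 to 0.25. The fungal broth culture is grown 24 h at 35 °C to a 0.5 McFarland turbidity, then adjusted with sterile solution to the final inoculum.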

[10] = tested on: Aspergillus niger (NCIM 2191); assay: Agar disk diffusion, inhibition zone; assay type: cell-based; conditions: 100 µg/8 mm disc, triplicate, mean ± SD
In short: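 For the fungal strain, discs soaked in test compound solution (DMSO stock diluted with distilled water) sat on seeded Mueller-Hinton agar. Clotrimazole was the reference. Incubation ran 48 h at 35 °C, in triplicate. Zone of growth inhibition recorded in mm as the mean diameter around each disc.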

[11] = tested on: Candida albicans (NCIM 2087); assay: MIC, broth microdilution; assay type: cell-based; conditions: NCIM2087, read-out: Minimum inhibitory concentration (MIC), CA
In short: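 CLSI broth microdilution in Sabouraud liquid medium, with test compound two-fold serially diluted from 512 to 0.25. Fungal broth culture grown 24 h at 35 °C to 0.5 McFarland turbidity, then adjusted with sterile solution to a final […] inoculum. MIC expressed in µg/mL.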

[12] = tested on: Streptococcus pneumonia (ATCC 49619); assay: Agar disk diffusion, inhibition zone; assay type: cell-based; conditions: 100 µg/8 mm disc, triplicate, mean ± SD
Sindbis virus = assay: CPE reduction assay in Vero cells; assay type: cell-based; conditions: read-out: Antiviral EC50, Sindbis virus
Reovirus-1 = assay: CPE reduction assay in Vero cells; assay type: cell-based; conditions: read-out: Antiviral EC50, Reovirus-1
Para-influenza-3 virus = assay: CPE reduction assay in Vero cells; assay type: cell-based, Parainfluenza-3 virus; conditions: Vero, read-out: Antiviral EC50, Para-influenza-3 virus
[13] = tested on: Bacillus cereus (NCIM-2458); assay: MIC, broth microdilution; assay type: cell-based; conditions: NCIM2458, read-out: Minimum inhibitory concentration (MIC), BC
In short: (§4)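 Broth microdilution per CLSI in Mueller-Hinton broth, using two-fold serial dilutions of test compound and reference drugs from 512 to 0.25. Bacterial broth cultures were grown 2-6 h to 0.5 McFarland turbidity, then diluted with sterile solution to the final inoculum. MIC is reported in µg/mL.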

[14] = tested on: Bacillus cereus (NCIM-2458); assay: Agar disk diffusion, inhibition zone; assay type: cell-based; conditions: 100 µg/8 mm disc, triplicate, mean ± SD
[15] = tested on: Influenza A/H1N1 A/Ned/378/05; assay: CPE reduction assay in MDCK cells; assay type: cell-based; conditions: Influenza A virus
[16] = tested on: Human embryonic lung (HEL) cells; conditions: HEL cell cultures; microscopically detectable alteration of normal cell morphology
Yellow Fever virus = assay: microbe, parasite or virus in culture; assay type: cell-based; conditions: Yellow fever virus, Vero, read-out: Antiviral EC50, Yellow Fever virus
[17] = tested on: Influenza A/H3N2 A/HK/7/87; assay: CPE reduction assay in MDCK cells; assay type: cell-based; conditions: Influenza A virus
Punta Toro virus = assay: CPE reduction assay in Vero cells; assay type: cell-based; conditions: read-out: Antiviral EC50, Punta Toro virus
[18] = tested on: Salmonella typhimurium (NCIM-2501); assay: Agar disk diffusion, inhibition zone; assay type: cell-based; conditions: 100 µg/8 mm disc, triplicate, mean ± SD
Influenza B B/Ned/537/05 = assay: CPE reduction assay in MDCK cells; assay type: cell-based; conditions: Influenza B virus, read-out: Antiviral EC50, Influenza B B/Ned/537/05, MTS
[19] = tested on: Pseudomonas aeruginosa (MCCB 0035); assay: MIC, broth microdilution; assay type: cell-based; conditions: read-out: Minimum inhibitory concentration (MIC), PA
In short: as §4

Coxsackie virus B4 = assay: CPE reduction assay in Vero cells; assay type: cell-based; conditions: Enterovirus B, read-out: Antiviral EC50, Coxsackie virus B4
[20] = tested on: Cryptococcus neoformans (ATCC 9011); assay: Agar disk diffusion, inhibition zone; assay type: cell-based; conditions: 100 µg/8 mm disc, triplicate, mean ± SD
[21] = tested on: Escherichia coli (ATCC 8739); assay: MIC, broth microdilution; assay type: cell-based; conditions: ATCC8739, read-out: Minimum inhibitory concentration (MIC), EC
In short: as §4

MT4 cells = conditions: MT4 cell cultures; colorimetric MTT cell viability assay
[22] = tested on: Lactobacillus casei (NCIM-2651); assay: Agar disk diffusion, inhibition zone; assay type: cell-based; conditions: 100 µg/8 mm disc, triplicate, mean ± SD
[23] = tested on: Aspergillus fumigatus (NCIM 2081); assay: MIC, broth microdilution; assay type: cell-based; conditions: NCIM2081, read-out: Minimum inhibitory concentration (MIC), AF
In short: as §3

Vaccinia virus = assay: microbe, parasite or virus in culture; assay type: cell-based; conditions: Orthopoxvirus vaccinia, HEL, read-out: Antiviral EC50, Vaccinia virus
Human Coronavirus (229E) = assay: CPE reduction assay in HEL cells; assay type: cell-based; conditions: read-out: Antiviral EC50, Human Coronavirus (229E)
[24] = tested on: Cryptococcus neoformans (ATCC 9011); assay: MIC, broth microdilution; assay type: cell-based; conditions: ATCC9011, read-out: Minimum inhibitory concentration (MIC), CN
In short: as §3

[25] = tested on: Escherichia coli (ATCC 8739); assay: Agar disk diffusion, inhibition zone; assay type: cell-based; conditions: 100 µg/8 mm disc, triplicate, mean ± SD
In short: as §2

## Cc1ccc(S(=O)(=O)N2C(=O)CSC2c2ccc(Cl)cc2)cc1 (stereo not drawn) [5g, 2-(4-Chlorophenyl)-3-[(4-methylphenyl)sulfonyl]-1,3-thiazolidin-4-one]
[1]
  MIC: 4 µg/mL (≈ 10.9 µM)
[2]
  Diameter of growth inhibition zone, CA: 20 ± 1.5 mm
[3]
  Diameter of growth inhibition zone, KA: 12 ± 0.12 mm
[4]
  MIC: 32 µg/mL (≈ 87 µM)
[5]
  Cytotoxicity, Minimum cytotoxic conc.: >100 µM
[6]
  Diameter of growth inhibition zone, SA: 22 ± 0.63 mm
Adeno virus-2
  pEC50: < 4.00
[7]
  Diameter of growth inhibition zone, AF: 13 ± 0.63 mm
[8]
  Diameter of growth inhibition zone, PA: 24 ± 1.5 mm
Vero cells
  Minimum cytotoxic conc.: >100 µM
[9]
  MIC: 8 µg/mL (≈ 21.7 µM)
[10]
  Diameter of growth inhibition zone, AN: 18 ± 1.1 mm
[11]
  MIC: 8 µg/mL (≈ 21.7 µM)
[12]
  Diameter of growth inhibition zone, SP: 12 ± 1.43 mm
Sindbis virus
  pEC50: < 4.00
Reovirus-1
  pEC50: < 4.00
Para-influenza-3 virus
  pEC50: < 4.00
[13]
  MIC: 8 µg/mL (≈ 21.7 µM)
[14]
  Diameter of growth inhibition zone, BC: 18 ± 0.33 mm
[15]; read-out: Antiviral EC50, Influenza A/H1N1 A/Ned/378/05, MTS
  pEC50: < 4.00
[15]; read-out: Antiviral EC50, Influenza A/H1N1 A/Ned/378/05, visual CPE score
  pEC50: < 4.00
[16]
  Minimum cytotoxic conc.: >100 µM
Yellow Fever virus
  pEC50: < 4.00
[17]; read-out: Antiviral EC50, Influenza A/H3N2 A/HK/7/87, MTS
  pEC50: < 4.00
[17]; read-out: Antiviral EC50, Influenza A/H3N2 A/HK/7/87, visual CPE score
  pEC50: < 4.00
Punta Toro virus
  pEC50: < 4.00
[18]
  Diameter of growth inhibition zone, ST: 12 ± 0.9 mm
Influenza B B/Ned/537/05
  pEC50: < 4.00
[19]
  MIC: 8 µg/mL (≈ 21.7 µM)
Coxsackie virus B4
  pEC50: < 4.00
[20]
  Diameter of growth inhibition zone, CN: 12 ± 1.8 mm
[21]
  MIC: 4 µg/mL (≈ 10.9 µM)
MT4 cells
  Minimum cytotoxic conc.: >125 µM
[22]
  Diameter of growth inhibition zone, LC: 14 ± 0.4 mm
[23]
  MIC: 16 µg/mL (≈ 43.5 µM)
Vaccinia virus
  pEC50: < 4.00
Human Coronavirus (229E)
  pEC50: < 4.00
[24]
  MIC: 16 µg/mL (≈ 43.5 µM)
[25]
  Diameter of growth inhibition zone, EC: 23 ± 0.32 mm
